Experiment [1] relates to G-361. Description: Cytotoxicity against human G361 cells pretreated for 4 hrs followed by light irradiation of 10 J/cm2 at 414 nm measured after 68 hrs by MTT assay. Format: functional, cell-based. Conditions: G-361, light or radiation study. An outline of the steps: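 Cells grown in phenol red-free DMEM with 10 % FBS, penicillin/streptomycin, 37 °C, 5 % CO₂. Compound added 24 h after plating and incubated 4 h. Irradiated cells received 414 nm LED light at 20 mW/cm², 10 J/cm², then were incubated 20 h or 68 h more. Dark plates were run in parallel without irradiation. MTT was added for 4 h, formazan dissolved in 10 % SDS, absorbance read at 570 nm. EC50 ± SD.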
(Formazan colour is commonly taken as a measure of viable cells.)

A short description of experiment [2]: Selectivity ratio of EC50 for human BJ cells under dark condition measured after 72 hrs by MTT assay to EC50 for human G361 cells pretreated for 4 hrs followed by light irradiation of 10 J/cm2 at 414 nm measured after 68 hrs by MTT assay. It counts as functional. An outline of the steps: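 Ratio of dark EC50 to EC50 after 414 nm irradiation (10 J/cm²). MTT read-out; compound exposure 4 h before irradiation. Each dark value is paired with the matching post-irradiation incubation (20 h or 68 h).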

Experiment [3] deals with G-361. Nature of the experiment: Induction of ROS production in human G361 cells pretreated for 4 hrs followed by light irradiation of 5 to 10 J/cm2 measured immediately by CM-H2DCFA probe based analysis. It counts as functional, cell-based. Conditions: dose <= 4.0 µM. A digest of the protocol:
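Cells loaded next day with 5 µM CM-H₂DCFDA for 30 min, then placed in prewarmed PBS with 5 mM glucose. Compound exposure 4 h, followed by 414 nm irradiation at 5 or 10 J/cm²; dark samples run in parallel. Fluorescence read immediately at 492/530 nm. NAC (5 mM) pretreatment for 10 min gave negative controls. RFU normalised to untreated dark control.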

For experiment [4], the system named is ARN-8 cell. Description: Induction of ROS production in human ARN-8 cells-derived from human A375 cells assessed as increase in singlet oxygen level upto 4 uM pretreated for 4 hrs followed by replacement of medium containing probe without compound for 30 mins and subsequent light irradiation of 5 to 10 J/cm2 measured immediately by DHR-123 probe based analysis. It counts as functional. An outline of the steps: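 Compound exposure 4 h, then medium replaced with PBS containing 5 µM DHR123 probe for 30 min. Probe removed, cells in PBS irradiated at 5 or 10 J/cm², dark samples in parallel. Fluorescence read immediately at 490/525 nm.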

Experiment [5] concerns G-361. Nature of the experiment: Induction of oxidative stress in human G361 cells assessed as increase in HO-1 level upto 4 uM under dark condition by immunoblot analysis. Format: functional, cell-based. (In general: In western blotting, separated proteins are transferred to a membrane and probed.)
Experiment [6] concerns ARN-8 cell. Description: Induction of apoptosis in human ARN-8 cells-derived from human A375 cells assessed as decrease in Bcl-2 level upto 4 uM pretreated for 4 hrs followed by light irradiation of 10 J/cm2 at 414 nm measured after 20 hrs by Western blot analysis. Format: functional, cell-based. Conditions: time 24.0 hrs. An outline of the steps:
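Compound exposure 4 h, then 414 nm irradiation, then 20 h further incubation. Lysates made in RIPA buffer, separated by SDS-PAGE and blotted to nitrocellulose. Primary antibodies in TBS with 4 % BSA and 0.1 % Tween 20, incubated overnight. Peroxidase secondary antibody with chemiluminescent detection. GAPDH served as loading control.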

Active and inactive are the calls of the source. The calls are words filed in the database; no cut-off is given here.

One may read the EC50 as the concentration giving half of the maximal effect. `COc1ccc(/C=C/C2=Nc3ccc4ccccc4c3C2(C)C)cc1[N+](=O)[O-]`: in experiment [1], the EC50 turned out to be 200 nM. The “Ratio EC50” value in experiment [2] is above 40. Further, in experiment [3], the Activity entry is “Dose-Dependent Effect”. In addition, the outcome in experiment [4] was inactive. Besides, the result in experiment [5] and in experiment [6] was Active.

These data come from ChEMBL document CHEMBL6071149, “Synthesis and photo-induced anticancer activity of new 2-phenylethenyl-1H-benzo[e]indole dyes” (Eur J Med Chem, 2024).
